Screens (PubChem)
Sampled rows, rich in hits. Any-hit rate of the full collection: about 5.2%.
core dimer inh: HCV core protein dimerization inhibition; hit rate 0.33% among 300,000; TR-FRET GST/Flag-core106 dimerization, 1536-well; AID 1899; inhibition, % at 5 µM;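 active = inhibition above the mean of all tested compounds plus 3 SD, set per screening campaign, cut at about 45% in these data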
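Assay system: Tagged HCV core106 pair (GST and Flag) | Buffer or medium: KF-containing HEPES buffer, pH 7.45, DTT, CHAPS, BSA | Also added: Eu donor and XL665 acceptor anti-tag antibodies | Dosing: One concentration, 5 µM, in 0.5% DMSO | Timing: 4 h at 22.5 °C | Technique: TR-FRET 671 and 617 nm emission | Repeats: Singlicate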
M18AAP inhibitor: blocks P. falciparum M18 aspartyl aminopeptidase. recombinant PfM18AAP, H-Glu-NHMec fluorogenic cleavage. inhibition, % at 7.35 µM. hit rate 1.2% among 290,000. AID 1822;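 active = inhibition above the campaign mean inhibition over all tested compounds plus 3 SD, cut at about 28% in these data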;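 also: 0% = plate median of test compound wells and 100% = 2 mM ZnCl2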
ZTA counter: ZTA (EBV) inhibition in EBNA-1 counter-screen. ZTA-DNA binding, fluorescence polarization. inhibition, % at 11 µM. hit rate 0.15% among 320,000. AID 2234; in the data active = inhibition above about 33%
Target sequence (P03206 whole entry, looked up): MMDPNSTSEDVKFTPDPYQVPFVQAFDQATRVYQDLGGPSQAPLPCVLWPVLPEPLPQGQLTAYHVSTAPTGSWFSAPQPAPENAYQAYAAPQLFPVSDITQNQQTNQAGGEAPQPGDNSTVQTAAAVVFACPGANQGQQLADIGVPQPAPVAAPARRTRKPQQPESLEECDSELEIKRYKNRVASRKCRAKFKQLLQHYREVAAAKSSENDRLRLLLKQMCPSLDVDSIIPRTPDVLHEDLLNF
EBNA-1 inh: blocks EBNA-1 binding to DNA; inhibition, % at 14.8 µM; hit rate 0.34% among 300,000; EBNA-1 DNA binding, fluorescence polarization; in the data active = inhibition above about 28%
ALR H2O2 inh: human ALR oxidase inhibition via reduced H2O2; purified ALR, DTT oxidation, H2O2 HRP-luminol luminescence; hit rate 3.8% among 290,000; P55789; inhibition, % (no concentration beside the values);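 active = mean replicate inhibition above about 79%, with every replicate also reaching it, limit read from the data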
Target sequence (P55789 whole entry, looked up): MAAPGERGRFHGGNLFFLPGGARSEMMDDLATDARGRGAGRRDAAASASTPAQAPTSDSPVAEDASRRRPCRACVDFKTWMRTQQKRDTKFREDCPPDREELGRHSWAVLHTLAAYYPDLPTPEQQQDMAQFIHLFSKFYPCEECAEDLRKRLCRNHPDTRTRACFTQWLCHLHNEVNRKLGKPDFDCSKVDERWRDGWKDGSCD
HCV NS3 hel inh: HCV NS3 helicase inhibition. NS3 helicase DNA unwinding, Cy5 molecular beacon fluorescence. inhibition, % at 10.9 µM. hit rate 0.56% among 290,000. AID 1800;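 active = inhibition above the mean of all tested compounds plus 3 SD, set per campaign, cut at about 35% in these data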;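 also: 0% = DMSO wells and 100% = thioflavine S control wells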
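test system = hepatitis C virus NS3 helicase domain fragment enzyme | reagent = annealed dual-labelled DNA beacon duplex, ATP-started | times = 1 h at 25 °C | detection = Cy5 fluorescence, 0 and 60 min reads | read-out basis = percent inhibition from t60/t0 fluorescence ratio | control set = DMSO and thioflavine S | replication = one well per compound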
The depositor's hits bear a star.

`Cc1ccc(C)c(NS(=O)(=O)c2cc(C(=O)NCc3ccccn3)ccc2C)c1` gave core dimer inh 12, M18AAP inhibitor 5, ZTA counter 8, EBNA-1 inh 13, ALR H2O2 inh 4 and HCV NS3 hel inh -4.
COc1cccc(-n2c(Cn3nc(C(F)(F)F)cc3C)n[nH]c2=S)c1 was read as core dimer inh -4, M18AAP inhibitor 8, ZTA counter -10, EBNA-1 inh -1, ALR H2O2 inh 7 and HCV NS3 hel inh 8.
For Cc1ccc2cc(CCNC(=O)Cc3cccs3)c(=O)[nH]c2c1 the results were core dimer inh 13, M18AAP inhibitor 2, ZTA counter 6, EBNA-1 inh 4, ALR H2O2 inh -8 and HCV NS3 hel inh 0.
Nn1c(SCC(=O)Nc2ccc(OC(F)F)cc2)nnc(Cc2ccccc2)c1=O was read as core dimer inh -2, ZTA counter -11, EBNA-1 inh -1 and ALR H2O2 inh 98*.
Cc1ccc(/C=C/C2=Cc3c(sc(NC(=O)CSc4n[nH]c(N)n4)c3C#N)C(C)(C)C2)o1 was read as core dimer inh 89*, M18AAP inhibitor 22, ZTA counter 7, EBNA-1 inh 49*, ALR H2O2 inh -1 and HCV NS3 hel inh 45*.
For Cc1cccc(OCC(=O)N/N=C/c2ccc(N(C)C)cc2)c1 the results were core dimer inh -4, M18AAP inhibitor 7, ZTA counter 0, EBNA-1 inh 2, ALR H2O2 inh 98* and HCV NS3 hel inh 9.
Screening Cc1ccc(NCc2nc3ccccc3n2C)cc1C returned core dimer inh -12, M18AAP inhibitor 4, ZTA counter 8, EBNA-1 inh -12, ALR H2O2 inh 98* and HCV NS3 hel inh 16.
For COc1ccc(/C=N/NC(=O)C(=O)N2CCCCCC2)cc1O the results were core dimer inh -3, M18AAP inhibitor 1, ZTA counter -6, EBNA-1 inh 1, ALR H2O2 inh 83* and HCV NS3 hel inh 8.
Screening NS(=O)(=O)c1ccc(NC(=O)COC(=O)c2cc3ccccc3cc2O)cc1 returned core dimer inh -1, M18AAP inhibitor 2, ZTA counter 7, EBNA-1 inh 14, ALR H2O2 inh -6 and HCV NS3 hel inh -2.
For Cc1ccccc1-n1ncc(C(C)NS(=O)(=O)c2ccccc2Cl)c1C (stereo not given) the results were M18AAP inhibitor 4, ALR H2O2 inh -1 and HCV NS3 hel inh -3.
CCc1cc(-c2n[nH]c(=S)n2N)n(C)n1 was read as core dimer inh 2, M18AAP inhibitor 14, ZTA counter 15, EBNA-1 inh 2, ALR H2O2 inh 95* and HCV NS3 hel inh 2.
Screening O=C(CN1C(=O)C2CCCCC2C1=O)Nc1ccccc1N1CCCC1 (stereo not given) returned core dimer inh -6, ZTA counter 8, EBNA-1 inh -6 and ALR H2O2 inh 97*.
O=C(Nn1cnnc1)c1ccncc1 was read as core dimer inh -12, M18AAP inhibitor 13, ZTA counter -7, EBNA-1 inh 5, ALR H2O2 inh -4 and HCV NS3 hel inh -10.
Screening CC[N+](CC)(CC)CC(=O)Nc1ccc(SC(F)F)cc1 returned core dimer inh 2, M18AAP inhibitor -1, ZTA counter 14, EBNA-1 inh 6, ALR H2O2 inh -11 and HCV NS3 hel inh 3.
CC1CCC/C(=C\c2ccc(O)cc2)C1=O (stereo not given) was read as core dimer inh -2, ZTA counter 2, EBNA-1 inh -2 and ALR H2O2 inh 92*.
`CC(/C=C/c1ccc(N(C)C)cc1)=N\N=C(/N)SC1CC(=O)N(c2ccc(C(=O)O)cc2)C1=O` (stereo not given) gave core dimer inh -16, M18AAP inhibitor 8, ZTA counter -4, EBNA-1 inh -8, ALR H2O2 inh 100* and HCV NS3 hel inh 13.
